# In PubChem BioAssay:
# Activity calls are given as the source filed them.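 How the source made its calls, unless noted: active means viability at or under a set limit in both replicates, limit being median viability minus 3 SD (cut at about 48% in these data, passing the limit was not always enough); inconclusive means at or under the limit in just one replicate; inactive means at or above the limit in both replicates.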
# Assays:
# [1] = reduced viability of SK-BR-3 breast cancer cells – cell-based, 24 h, human, pilot screen (AID 572;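 active means viability at or below 10% of carrier control in both of two separate runs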;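 further: compound exposure lasted between 18 and 24 h rather than exactly 24 h; 100% = carrier-treated control wells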); details: SK-BR-3 viability, CellTiter-Glo luminescence, at 10 µM, stronger effect = lower value
# [2] = HUVEC growth inhibition – cell-based, human, primary screen (AID 575;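 active means viability at or below 30% in both replicate assays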;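 further: 100% = median of untreated cell wells with 0.1% DMSO on each plate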); details: HUVEC proliferation, CellTiter-Glo luminescence, 72 h; at 10 µM; stronger effect = lower value
# Procedure, shortened: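 System: primary human umbilical vein endothelial cells; Quantity: 1250 endothelial cells in each well; Buffer or medium: supplemented EBM, 2% fetal bovine serum; Doses: one dose, 10 µM final, 0.1% DMSO; Incubation: 72 h compound incubation; Technique: ATP-based CellTiter-Glo luminescent read; Evaluation: percent of median DMSO-control luminescence; Controls: vehicle and MePR control wells.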
# [3] = H69AR cell proliferation blockers – human, duplicate replicates, primary screen (AID 580); details: H69AR lung tumor cells viability, ATP luminescence, 72 h; at 10 µM; stronger effect = lower value;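 further: 100% = mean luminescence of untreated wells and 0% = no signal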
# [4] = MRP1 drug-resistance reversers in H69AR cells – cell-based, doxorubicin co-treatment, pilot screen (AID 601;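 active means viability loss from added drug above about 55%, and viability with drug at most 40%, in both replicates, limit read from the data, passing the limit was not always enough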); details: CellTiter-Glo, 72 h, at 10 µM; for differential viability (reversal): stronger effect = higher value
# [5] = yeast transport mutant growth inhibition pilot in 384-well plates, post-Golgi transport modulator project (AID 636; in the data active means inhibition above about 31%); details: absorbance 615 nm, about 18 h, stronger effect = higher value
# [6] = growth suppression of yeast trafficking mutant, preliminary HTS, modulators of trafficking downstream of Golgi apparatus project, 1536-format plate, OD 615 nm (AID 637; in the data active means inhibition above about 30%); details: yeast transport mutant growth, absorbance 615 nm, 18 h; stronger effect = higher value
# [7] = H69AR cells + 2 uM doxorubicin, measured here: viability with 2 uM doxorubicin, stronger effect = lower value
# [8] = H69AR cells, compound alone cytotoxicity
Compound,viability [1],viability [2],viability [3],differential viability (reversal) ([4]; H69AR cells + 2 uM doxorubicin),"viability [4, 7] [%]","viability [4, 8] [%]",inhibition [5],inhibition [6]
N#Cc1c(-c2ccc3c(c2)OCO3)csc1N,96% (inactive),83.9% (inactive),95.2% (inactive),1.51% (inactive),93.7,95.2,3.29% (inactive),4.73% (inactive)
CCOC(=O)c1ccc(NC(=O)CSC2=NC(=O)C(CC)C(=O)N2)cc1 (stereo unspecified),94% (inactive),65.8% (inactive),105% (inactive),22.1% (inactive),83.3,105,0.78% (inactive),-2.3% (inactive)
Cc1ccc(Cl)cc1N1CCN(C(=O)CN2C(=O)c3cccc4cccc2c34)CC1,94.5% (inactive),66.6% (inactive),72.1% (inactive),-4.18% (inactive),76.3,72.1,-4.42% (inactive),3.65% (inactive)
CCOC(=O)Cn1nnc(-c2ccc(SC)cc2)n1,96% (inactive),100% (inactive),98% (inactive),5.72% (inactive),92.3,98,-8.38% (inactive),-4.36% (inactive)
COc1ccc(N2C(=O)c3cccc4cccc(c34)C2=O)nn1,82% (inactive),90.8% (inactive),92.3% (inactive),-7.67% (inactive),100,92.3,-5.89% (inactive),5.09% (inactive)
N[C@@H](C(=O)N[C@@H]1C(=O)N2C(C(=O)O)=C(Cl)CS[C@H]12)c1ccccc1,108% (inactive),98% (inactive),114% (inactive),10.7% (inactive),103,114,-2.6% (inactive),4.83% (inactive)
CC(=O)NCCC(=O)Nc1ccc(C)c(F)c1,110% (inactive),110% (inactive),91.4% (inactive),-17% (inactive),108,91.4,-2.05% (inactive),3.09% (inactive)
Cc1nc2sccn2c(=O)c1CCN1CCC(=C(c2ccc(F)cc2)c2ccc(F)cc2)CC1,111% (inactive),11.5% (active),85.7% (inactive),-2.19% (inactive),87.8,85.7,1.04% (inactive),6.17% (inactive)
C[C@H](CCC(=O)O)[C@H]1CC[C@H]2[C@@H]3C(=O)C[C@@H]4CC(=O)CC[C@]4(C)[C@H]3CC(=O)[C@]12C,128% (inactive),88.9% (inactive),96% (inactive),-6.55% (inactive),102,96,0.65% (inactive),-0.83% (inactive)
O=C(O)c1cc2cc(F)ccc2[nH]1,110% (inactive),78.4% (inactive),94.5% (inactive),-17.1% (inactive),112,94.5,-1.82% (inactive),-4.67% (inactive)
Cc1ccc2nc(-c3ccccn3)cc(C(=O)N3CCN(c4ncccn4)CC3)c2c1,100% (inactive),102% (inactive),77.8% (inactive),-5.74% (inactive),83.5,77.8,-2.7% (inactive),0.91% (inactive)
CCCCn1nnnc1NCc1cccs1,98% (inactive),97% (inactive),99.2% (inactive),14.4% (inactive),84.8,99.2,-6.49% (inactive),-0.33% (inactive)
C=CCNC(=O)c1ccc(Cl)cc1Cl,108% (inactive),92.8% (inactive),97% (inactive),4.47% (inactive),92.6,97,-3.9% (inactive),-1.48% (inactive)
Cc1ccc(-c2nnc(N3CCN(C(=O)CN4C(=O)c5ccccc5C4=O)CC3)c3ccccc23)cc1,84% (inactive),73% (inactive),94% (inactive),-0.335% (inactive),94.3,94,-1.23% (inactive),-4.03% (inactive)
COc1ccc(NC(=O)CSc2c(C)nn(-c3nnc(C)c(=O)[nH]3)c2C)cc1,101% (inactive),98.2% (inactive),113% (inactive),17% (inactive),95.5,113,-0.41% (inactive),-6.45% (inactive)
CCCC(=O)Nc1cc(-c2nnc(OC)c3ccccc23)ccc1N1CCOCC1,109% (inactive),84.6% (inactive),94.5% (inactive),-7.97% (inactive),102,94.5,0.96% (inactive),3.71% (inactive)
COc1cc2cc(C(c3nnnn3C3CCCC3)N(C)C3CCCCC3)c(=O)[nH]c2cc1OC (stereo unspecified),81% (inactive),85.2% (inactive),81.9% (inactive),-4.31% (inactive),86.2,81.9,-1.3% (inactive),-2.13% (inactive)
COc1cccc(OCc2nnc(SCC(=O)OCc3ccccc3)o2)c1,101% (inactive),108% (inactive),97% (inactive),5.81% (inactive),91.2,97,-6.93% (inactive),-3.09% (inactive)
CCc1n[nH]c2c1C(=O)CC(C)(C)C2,73% (inactive),106% (inactive),89.1% (inactive),-1.54% (inactive),90.6,89.1,2% (inactive),6% (inactive)
C1COC(NC(C2CC2)C2CC2)=N1,94% (inactive),77.3% (inactive),84.9% (inactive),5.27% (inactive),79.6,84.9,-1.3% (inactive),-5.17% (inactive)
CCCNC(=O)c1cc(S(=O)(=O)N2CCc3ccccc32)ccc1F,89% (inactive),113% (inactive),97% (inactive),6.73% (inactive),90.3,97,-6.13% (inactive),2.18% (inactive)
Cc1cc(NC(=O)CCCC(=O)Nc2ccc(F)cc2)no1,101% (inactive),96.8% (inactive),97% (inactive),-0.445% (inactive),97.5,97,-1.56% (inactive),-1.48% (inactive)
Cc1csc(NC(=O)C2CCCO2)n1 (stereo unspecified),87% (inactive),86.9% (inactive),91.4% (inactive),9.97% (inactive),81.4,91.4,-4.16% (inactive),10.3% (inactive)
CN(c1ccc(OCc2nnc(-c3ccccc3)o2)cc1)S(=O)(=O)c1ccccc1,99% (inactive),96.6% (inactive),82.9% (inactive),2.42% (inactive),80.5,82.9,-7.7% (inactive),-5.45% (inactive)

Compound,viability [1],viability [2],viability [3],differential viability (reversal) ([4]; H69AR cells + 2 uM doxorubicin),"viability [4, 7] [%]","viability [4, 8] [%]",inhibition [5],inhibition [6]
CCCNC(=O)C1CN(S(=O)(=O)c2ccccc2)CCN1S(=O)(=O)c1ccccc1 (stereo unspecified),103% (inactive),108% (inactive),99.2% (inactive),9.82% (inactive),89.4,99.2,4.42% (inactive),3.77% (inactive)
CCCC1O[C@@H]2C[C@H]3[C@@H]4CCC5=CC(=O)C=C[C@]5(C)[C@H]4[C@@H](O)C[C@]3(C)[C@]2(C(=O)CO)O1 (stereo partly specified),109% (inactive),82.4% (inactive),79.6% (inactive),0.52% (inactive),79.1,79.6,1.04% (inactive),-3.83% (inactive)
CCOc1nc(-c2ccccc2O)nc2ccccc12,68% (inactive),108% (inactive),100% (inactive),0.64% (inactive),99.5,100,1.23% (inactive),0.55% (inactive)
CCCCN(Cc1cc2cc(OC)ccc2[nH]c1=O)C(=O)c1ccccn1,102% (inactive),98% (inactive),102% (inactive),6.81% (inactive),95,102,-5.14% (inactive),-3.82% (inactive)
O=S(=O)(c1ccc2c(c1)OCCO2)N1CCN(Cc2ccc3c(c2)OCO3)CC1,112% (inactive),105% (inactive),88.4% (inactive),-6.71% (inactive),95.1,88.4,-3.24% (inactive),1.09% (inactive)
C=CCn1c(SCC(=O)c2ccccc2)nnc1-c1ccc2c(c1)OCO2,97% (inactive),107% (inactive),100% (inactive),-2.68% (inactive),103,100,-1.78% (inactive),-3.06% (inactive)
Cc1noc(C)c1CSc1nnc2scc(-c3ccc(Cl)cc3)n12,88% (inactive),113% (inactive),91.6% (inactive),4.96% (inactive),86.7,91.6,-8.63% (inactive),1.13% (inactive)
CC(=O)OCC(=O)[C@H]1CC[C@H]2[C@@H]3CC=C4C[C@@H](O)CC[C@]4(C)[C@H]3CC[C@]12C,87% (inactive),44.3% (inactive),96.8% (inactive),4.54% (inactive),92.3,96.8,-0.65% (inactive),44.5% (active)
CC1=C(/C=C/C(C)=C/C=C/C(C)=C/C(=O)O)C(C)(C)CCC1,84% (inactive),83.7% (inactive),104% (inactive),2% (inactive),102,104,0.91% (inactive),8.67% (inactive)
Cc1noc(C)c1CSc1nc2ccccc2s1,82% (inactive),80.8% (inactive),67.8% (inactive),-3.12% (inactive),70.9,67.8,-1.43% (inactive),-4.1% (inactive)
Cc1c(Cl)cccc1NC(=O)CCN1CCCCCC1,116% (inactive),103% (inactive),88.3% (inactive),2.1% (inactive),86.2,88.3,-6.85% (inactive),5.64% (inactive)
COc1ccc(NC(=O)N2CCC(c3nc(-c4cccs4)no3)CC2)cc1,121% (inactive),98.3% (inactive),95.6% (inactive),15.4% (inactive),80.2,95.6,-2.4% (inactive),0.73% (inactive)
CC[C@H](C)C(=O)O[C@H]1C[C@@H](C)C=C2C=C[C@H](C)[C@H](CC[C@@H]3C[C@@H](O)CC(=O)O3)[C@H]21,110% (inactive),50.6% (inactive),72.2% (inactive),-6.58% (inactive),78.7,72.2,-1.82% (inactive),2.83% (inactive)
COc1ccc(Nc2nc(Nc3ccc(OC)cc3)nc(-n3[nH]c(=O)c(C)c3C)n2)cc1,79% (inactive),92.8% (inactive),12.1% (active),1.18% (inactive),11,12.1,-4.32% (inactive),16.9% (inactive)
CCOC(=O)Nc1ccc(NS(=O)(=O)c2ccc(C)cc2)cc1,72% (inactive),86.6% (inactive),83.7% (inactive),-12.3% (inactive),96.1,83.7,1.92% (inactive),-7.42% (inactive)
O=C1NC(=O)C(c2ccccc2)(c2ccccc2)N1,111% (inactive),75.6% (inactive),98% (inactive),7.3% (inactive),90.7,98,2.86% (inactive),-1% (inactive)
CN(C(=O)c1ccccn1)c1nnc(-c2cccnc2)s1,97% (inactive),90.6% (inactive),111% (inactive),17.8% (inactive),93.5,111,-5.07% (inactive),-2.26% (inactive)
COc1ccccc1-n1c(=O)c2c3c(sc2n2c(SC(C)C)nnc12)CCC3,104% (inactive),113% (inactive),86.2% (inactive),44.6% (inactive),41.7,86.2,-0.14% (inactive),1.77% (inactive)
CCc1ccc(Nc2cc(=O)n(C3CCCCC3)c(=O)[nH]2)cc1,136% (inactive),44% (inactive),18.3% (active),-32.1% (inactive),50.4,18.3,-3.65% (inactive),-13% (inactive)
CCOCCCN(Cc1cc2cc(C)cc(C)c2[nH]c1=O)C(=O)N(CC)CC,58% (inactive),116% (inactive),82% (inactive),-2.52% (inactive),84.5,82,0.93% (inactive),10% (inactive)
CCc1nnc(NC(=O)C2Cc3ccccc3CN2S(=O)(=O)c2cccs2)s1 (stereo unspecified),109% (inactive),89% (inactive),68.1% (inactive),-16.4% (inactive),84.5,68.1,-2.34% (inactive),-3.28% (inactive)
Cc1ccc(S(=O)(=O)NC(=O)NN2CCCCCC2)cc1,112% (inactive),81.1% (inactive),114% (inactive),14% (inactive),100,114,-3.38% (inactive),4.17% (inactive)
O=C(O)c1ccc(S(=O)(=O)Cc2ccccc2)cc1,95% (inactive),102% (inactive),87.3% (inactive),-7.88% (inactive),95.2,87.3,-3.29% (inactive),1.45% (inactive)
